Screens: PubChem BioAssay, several laboratories
RORA act – RORA (human) activation; P35398; activation, % at 10 µM; CHO-K1 Gal4-RORA LBD luciferase reporter, luminescence; percent increase over mock-subtracted basal signal; hit rate 1.5% among 65,000; AID 560;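 active means activation above the mean of all tested compounds plus 3 SD, cut at about 49% in these data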;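 further: 0% = DMSO-treated RORA cells and 100% = added signal equal to DMSO minus mock-transfected cells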
SF-1 act – activators of human nuclear receptor SF-1. CHO-K1 Gal4-SF-1 LBD luciferase reporter; % increase over DMSO SF-1-specific signal. hit rate 1.9% among 65,000. activation, % at 10 µM;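 active means activation above the mean activation of all tested compounds plus 3 SD, cut at about 50% in these data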
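Test system: transient Gal4-SF-1 LBD reporter, CHO-K1; Amount: 4,000 CHO-K1 cells per well; Doses: 10 µM only; Timing: compound exposure 20 h at 37 °C; Signal: luciferase light emission; Read-out basis: percent activation relative to DMSO median and mock-transfected background; Control set: DMSO negative control and −SF1 background wells; Replicates: one test per compound.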
Calb biofilm kill – kills Candida albicans biofilms | C. albicans biofilm + clotrimazole, Alamar Blue | inhibition, % at 6 µM | hit rate 0.14% among 85,000;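 active means inhibition above 20%; inactive means inhibition below 20%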;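 further: preformed 24 hr biofilms exposed to compound for 48 hr; 0% = biofilm without compound and 100% = blank killed by clotrimazole plus chlorhexidine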
JNK3 inh – inhibitors of human JNK3 kinase. P53779. purified JNK3 kinase activity, HTS. inhibition, % at 8 µM. hit rate 0.61% among 60,000. AID 746; in the data active means inhibition above about 17%;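 further: 0% = DMSO and 100% = reference inhibitor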
Target sequence (P53779 whole entry, looked up): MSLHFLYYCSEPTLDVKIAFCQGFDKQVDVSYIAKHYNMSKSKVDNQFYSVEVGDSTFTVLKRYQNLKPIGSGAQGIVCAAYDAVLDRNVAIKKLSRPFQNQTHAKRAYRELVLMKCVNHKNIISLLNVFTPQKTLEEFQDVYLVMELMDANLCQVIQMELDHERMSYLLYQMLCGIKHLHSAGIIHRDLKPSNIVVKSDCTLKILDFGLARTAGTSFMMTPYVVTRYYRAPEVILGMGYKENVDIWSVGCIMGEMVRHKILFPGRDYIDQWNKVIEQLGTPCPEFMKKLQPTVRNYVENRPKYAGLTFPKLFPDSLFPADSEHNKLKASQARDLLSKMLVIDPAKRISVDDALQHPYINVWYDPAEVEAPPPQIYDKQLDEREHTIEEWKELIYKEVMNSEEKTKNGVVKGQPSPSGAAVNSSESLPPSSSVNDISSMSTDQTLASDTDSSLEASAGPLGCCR
Active calls of the source: *; nt = not tested or not shown. Hits are enriched below; roughly 2.3% of the tested compounds scored in any of these assays.

SMILES | RORA act | SF-1 act | Calb biofilm kill | JNK3 inh
CCC1CCCCN1C(=O)CSc1nnc(-c2cccs2)o1 (stereo not given) | 44 | 40 | -1 | -5
CS(=O)(=O)N(CCc1ccccc1)CC(=O)N1CCN(c2ccc(F)cc2)CC1 | nt | nt | 2 | nt
Fc1ccccc1CSc1nc2ncccc2[nH]1 | 34 | 51* | nt | 7
c1cnc2c(OCc3nc4ccccc4[nH]3)cccc2c1 | 82* | 65* | 6 | -10
CN(C)S(=O)(=O)N1CCN(C(=O)c2cccs2)CC1 | nt | nt | -1 | nt
O=C(Nc1ccccc1)c1sc2cc(C(F)(F)F)cnc2c1-c1cccs1 | nt | nt | 1 | nt
Cc1ccc(-c2nc(Nc3ccccc3)n[nH]2)cc1 | 63* | 64* | 6 | -2
Fc1cccc(CSc2nc3ccncc3[nH]2)c1 | 25 | 51* | 1 | 2
O=S(=O)(Cc1nc2ccccc2s1)c1ccccc1 | 50* | 110* | 6 | -3
O=C1C(C=NCc2ccncc2)=C(O)c2ccccc21 | nt | nt | 4 | nt
CCCn1c(SCc2ccon2)nc2ccccc2c1=O | nt | nt | 1 | nt
CNc1nc(N2CCc3ccccc32)ncc1F | 41 | 75* | 1 | -4
Cc1cccc(C2Nc3ccccc3C(=O)N2c2ccccc2)n1 (stereo not given) | 0 | -12 | 4 | -4
CC1=C(C(N)=O)C(c2ccncc2)n2nc(-c3ccccc3Cl)nc2N1 (stereo not given) | -15 | 6 | 21* | -4
O=C(Nc1ccc(N2CCOCC2)c(Cl)c1)C1CCCCC1 | 49* | 47 | 6 | 4
CCn1c(SCC(=O)c2ccccc2)nnc1-c1cnccn1 | 22 | 44 | nt | 0
O=c1c2[nH]c3cccc(Cl)c3c2ncn1Cc1ccncc1 | 0 | 8 | 0 | 22*
COc1ccccc1N1CCN(c2ncnc3c2oc2ccccc23)CC1 | 56* | 43 | 4 | 1
Cc1csc(NC(=O)c2sc3nc(-c4cccs4)ccc3c2N)n1 | 38 | 50* | -4 | 4
COc1ccc(OC)c(S(=O)(=O)N2CCN(c3ccccn3)CC2)c1 | nt | nt | -2 | nt
CC(=O)Nc1ccc(-c2cc3ccccc3o2)cc1 | 2 | 61* | 7 | 0
COc1ccc(NC(=O)c2cc3ccccc3o2)cc1 | 53* | 54* | 9 | 10
O=C(Nc1ccc(Cl)cn1)c1ccc2ccccc2n1 | nt | nt | 5 | nt
Cc1cccc2sc(NC(=O)c3ccc(Cl)s3)nc12 | 23 | 50* | 3 | -6
Cc1ccc2nc(NC(=O)c3ccc(Cl)s3)sc2c1 | 86* | 54* | 3 | 4
SMILES | RORA act | SF-1 act | Calb biofilm kill | JNK3 inh
Brc1ccc(-c2nc(-c3cccnc3)no2)o1 | 28 | 66* | 8 | 1
CCOC(=O)N1CCC(N2Cc3cccc(C(=O)Nc4ccc(OC)c(OC)c4)c3C2=O)CC1 | 19 | 54* | 7 | 2
O=C(Nc1nccs1)C1CCCN(S(=O)(=O)c2cccnc2)C1 (stereo not given) | -14 | -1 | 9 | 8
COc1ccc(-c2noc(N(C)CC(=O)Nc3cccc(C(F)(F)F)c3)n2)cc1 | 52* | 44 | 0 | -1
CC(=O)c1cnc2cc(-c3ccc(C)cc3)nn2c1C | nt | nt | 3 | nt
Cc1noc(C)c1CSCC(=O)N1CCN(c2ccc([N+](=O)[O-])cc2)CC1 | nt | nt | -2 | nt
CCOC(=O)c1cnc(SCc2cccc(C)c2)nc1N | nt | nt | 1 | nt
C=CCn1c(SCc2c(C)noc2C)nnc1C1COc2ccccc2O1 (stereo not given) | -4 | -2 | 8 | 1
Cc1cccc(Nc2nnc(-c3ccc(C(=O)N4C[C@H]5C[C@H](C4)c4cccc(=O)n4C5)cc3)c3ccccc23)c1 | nt | nt | 3 | nt
COc1ccc(Cl)cc1-c1nc(-c2ccncc2)no1 | 18 | 14 | 5 | nt
CC(C)Oc1ccc(C2C(C(=O)c3ccco3)=C(O)C(=O)N2CCCN(C)C)cc1 (stereo not given) | 7 | 2 | 2 | -1
COc1cc(SC)ccc1C(=O)Nc1ccccc1C#N | 26 | 60* | 8 | -9
Cc1nc(NCc2ccco2)c(C#N)c2c1COC(C)(C)C2 | -6 | 2 | -4 | 31*
CC(=O)Nc1cccc(NC(=O)c2cc3ccccc3o2)c1 | 33 | 87* | 1 | 0
CCN1CCN(CCC(=O)Nc2ccccc2OC)CC1 | -12 | -2 | 8 | 0
COc1ccc(Nc2ncnc3c2cnn3-c2cccc(C)c2)cc1OC | 7 | -3 | nt | 2
Nc1nc(CSc2n[nH]c(-c3ccccc3)n2)nc(Nc2ccccc2)n1 | 72* | 34 | 2 | 6
O=C(Nc1ccc(S(=O)(=O)N2CCCCCC2)cc1)c1ccc(Br)o1 | 50* | 13 | 0 | 11
CC(=O)c1c(C)[nH]c(C(=O)OCC(=O)NCCc2ccc(F)cc2)c1C | -2 | -3 | 4 | -7
O=c1c2ccccc2nnn1CSc1nc2cc(Cl)ccc2c(=O)n1Cc1ccco1 | -6 | -4 | 3 | -2
CCOc1ccccc1N=c1oc2cc(O)ccc2cc1C(=O)NCC1CCCO1 (stereo not given) | nt | nt | 0 | nt
Cn1c(=O)[nH]c(=O)c2[nH]c(N(Cc3ccccc3)Cc3ccccc3)nc21 | 19 | 15 | 7 | -2
Cc1ccc(S(=O)(=O)NCC(=O)N(CC(=O)NCC2CCCO2)Cc2ccccc2)cc1 (stereo not given) | -15 | 6 | 20* | -1
CCOC(=O)c1c(N)n[nH]c1-c1ccc(OC)cc1 | -2 | 1 | 3 | 18*
O=C(COC(=O)c1ccc(Br)o1)Nc1ccc(S(=O)(=O)N2CCCC2)cc1 | -15 | -5 | 8 | 2
SMILES | RORA act | SF-1 act | Calb biofilm kill | JNK3 inh
COc1ccc(C2C(C#N)=C(N)Oc3cc(C)[nH]c(=O)c32)c(OC)c1OC (stereo not given) | nt | nt | 4 | nt
COc1ccccc1-c1nc(-c2ccc(Br)o2)no1 | nt | nt | 2 | nt
Cc1noc(C(=O)Nc2sc3c(c2C#N)CCC3)c1Cl | 52* | 48 | 7 | 2
O=C(CCc1ccccc1)Nc1ccc(Cl)cn1 | 38 | 60* | 5 | 4
Cn1c(-c2ccccc2)cnc1SCc1nc2ccccc2c(=O)[nH]1 | 29 | 69* | -1 | -1
Cc1cc(NC(=O)c2ccco2)ncc1NC(=O)Cc1ccccc1 | 57* | 41 | 1 | -8
CC(=O)Oc1ccc(-c2nc(-c3cccnc3)no2)cc1 | 53* | 28 | 3 | 5
COC(=O)C(/C=N/OCc1ccc([N+](=O)[O-])cc1)NC(=O)c1cccc(Cl)c1 (stereo not given) | nt | nt | 11 | nt
C=CCOn1c(=O)c(-c2cc3ccccc3o2)[n+]([O-])c2ccccc21 | 44 | 77* | nt | -10
O=c1oc2ccccc2n1Cc1ccccc1Cl | 5 | 21 | 21* | -4
Cc1noc(C(=O)Nc2ccc3c(c2)OCO3)c1Cl | 65* | 61* | -7 | -1
COc1ccc(C2CCCN2C(=O)Nc2ccccc2)cc1OC (stereo not given) | nt | nt | 6 | nt
CCSc1nnc(-c2ccc(Cl)cc2Cl)o1 | 40 | 54* | 2 | -8
Cc1ccccc1NC(=O)c1cc(S(=O)(=O)N2CCOCC2)ccc1F | -8 | 2 | 0 | -3
CC(C)Cc1cc(C(=O)Nc2sc3c(c2C#N)CCC3)no1 | nt | nt | 3 | nt
O=C(Nc1ccc(N2CCOCC2)c(Cl)c1)c1ccco1 | 24 | 46 | 3 | -4
O=S(=O)(NCCSc1nnnn1-c1ccccc1)c1cccs1 | 22 | 54* | 5 | 2
Nc1c(C(=O)Nc2ccc(Cl)cc2)oc2ccccc12 | 74* | 106* | 2 | 6
CC(C)(C)n1ncc2c(=O)n(CC(=O)c3ccc(Cl)cc3)cnc21 | 59* | 87* | 0 | 1
COC(=O)c1ccc(C(=O)OC)c(NC(=O)c2oc(C)nc2C)c1 | 19 | 7 | 12 | -7
COc1ccc(N2CCN(C(c3ccccc3)c3nnnn3Cc3ccc(F)cc3)CC2)cc1 (stereo not given) | 34 | -8 | -3 | 6
Cn1c(C(=O)N2CCCC2)cc2c(=O)n(C)c3ccccc3c21 | 14 | 11 | 3 | -3
